PubChem BioAssay AID602219 (Southern Research Specialized Biocontainment Screening …, 2012)
Records with an inconclusive call do not appear. Calls of active or inactive are those of the source.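 How the source made its calls: active means inhibition of 30% or more at any tested concentration; inactive means the rest, inconclusive results apart.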

These compounds were tested against M1-family alanyl aminopeptidase (Plasmodium falciparum 3D7) (assay: PfM1AAP enzyme inhibition, dose response, selectivity assay for PfM18AAP inhibitor project, biochemical, QFRET, H-Leu-NHMec substrate, set 2 (AID 602219)). Conditions: recombinant PfM1AAP, H-Leu-NHMec fluorogenic cleavage.
Summary of the method: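 Technique: fluorescence, Ex 370 nm / Em 460 nm. Assay system: purified recombinant Plasmodium falciparum M1 alanyl aminopeptidase (rPfM1AAP). Amount: enzyme at 5 µg/mL final. Replication: triplicate. Times: enzyme reaction 90 min at room temperature. Buffer or medium: Tris-HCl pH 7.5, CoCl2, 2% DMSO. Benchmarks: full-reaction wells versus no-enzyme background wells for normalization.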
With Oc1ccc(-c2csc(NC3CCCC3)n2)cc1O the IC50 was 63 µM.
CN1CCN(c2nc(-c3ccc(O)c(O)c3)cs2)CC1 was tested, and the IC50 was 70.1 µM.
Work on Oc1ccc(CCNc2c3ccccc3nc3ccccc23)cc1O yielded an IC50 of 29.8 µM.
Oc1ccc(-c2csc(Nc3ncccn3)n2)cc1O gave an IC50 of 25.9 µM.
For Oc1ccc(CCNc2ccnc3ccccc23)cc1O, the IC50 was 46.4 µM.

Same assay, conditions: recombinant PfM1AAP, H-Leu-NHMec fluorogenic cleavage; at 100 µM (top of the series)
CN1CCN(CCCc2ccc(O)c(O)c2)CC1 was tested, and the inhibition was “inactive”.
With COc1ccc(CCNC(c2ccccc2)c2ccccc2)cc1OC the inhibition was “inactive”.
For CN1CCN(CCc2ccc(O)c(O)c2)CC1, the inhibition was “inactive”.
In the case of COc1ccc(CCCN2CCN(C)CC2)cc1OC, the inhibition is reported as “inactive”.
